# Assay results pooled from the literature.
# Lines come from different studies, so protocols differ. pEC50, pIC50: −log10 of the molar value.
# Organism: Trypanosoma brucei
# Observed: parasite growth
SMILES,test,test system,conditions,measurement,result
Nc1nc(N)nc(Nc2ccc([As]3SCC(CO)S3)cc2)n1 (centres unmarked),,RHODESIENSE STIB900,,pIC50,8.15
O=C(O)c1ccccc1-c1ccccc1C(=O)Nc1cc2c3ccccc3ccc2c2ccccc12,resazurin,,72 h,pEC50,4.61
Cc1nn(C)c(C)c1NS(=O)(=O)c1c(Cl)cc(-c2ccnc(N3CCNCC3)c2)cc1Cl,,RHODESIENSE,,pEC50,9.22
COC(=O)C1CCN(C(=O)c2ccc(N(C)Cc3cnc4nc(N)nc(N)c4n3)cc2)CC1,resazurin,,"10 µM, 72 h",inhibition,26%
CNC1CC(c2ccc(Cl)c(Cl)c2)c2ccccc21 (centres unmarked),,,blood stage,pEC50,5.71
COC(=O)C1CCN(C(=O)c2ccc(NCc3cnc4nc(N)nc(N)c4n3)cc2)CC1,resazurin,,"10 µM, 72 h",inhibition,16%
O=C(O)c1ccccc1-c1ccccc1C(=O)Nc1ccc2c(c1)oc(=O)c1ccccc12,resazurin,,72 h,pEC50,< 4.30
c1ccc(CCCN2CCN(CCOC(c3ccccc3)c3ccccc3)CC2)cc1,,,blood stage,pEC50,5.03
